Assay results published in ChEMBL document CHEMBL5532704, “Exploiting thiol-functionalized benzosiloxaboroles for achieving diverse substitution patterns - synthesis, characterization and biological evaluation of promising antibacterial agents” (RSC Med Chem, 2024).
Values after ≈ are worked out from the molar mass of the structure shown.

Legend:
Candida tropicalis [1] = assay: Antifungal activity against Candida tropicalis IBA 171 assessed as fungal growth inhibition by broth-microdilution method; format: functional
How it was run: (§1)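 Yeasts were stored at −80 °C and subcultured twice on Sabouraud dextrose agar (24–48 h, 30 °C) to confirm viability. Growth inhibition was then measured as MIC by broth microdilution.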

Candida tropicalis [2] = assay: Antifungal activity against Candida tropicalis ATCC 750 assessed as fungal growth inhibition by broth-microdilution method; format: functional; how it was run: as §1
[3] = system: Meyerozyma guilliermondii; assay: Antifungal activity against Candida guilliermondii IBA 155 assessed as fungal growth inhibition by broth-microdilution method; format: functional; how it was run: as §1
Candida albicans = assay: Antifungal activity against Candida albicans ATCC 90028 assessed as fungal growth inhibition by broth-microdilution method; format: functional; how it was run: as §1
Saccharomyces cerevisiae = assay: Antifungal activity against Saccharomyces cerevisiae ATCC 9763 assessed as fungal growth inhibition by broth-microdilution method; format: functional; how it was run: as §1
Candida parapsilosis = assay: Antifungal activity against Candida parapsilosis ATCC 22019 assessed as fungal growth inhibition by broth-microdilution method; format: functional; settings: Lodderomyces parapsilosis; how it was run: as §1
[4] = Selectivity ratio of IC50 for cytotoxicity against human MRC5 cells assessed as inhibition of cell growth to MIC for antibacterial activity against methicillin-resistant Staphylococcus aureus ATCC 43300 assessed as inhibition of microbial growth; format: toxicity, cell-based
Pichia kudriavzevii = assay: Antifungal activity against Candida krusei ATCC 6258 assessed as fungal growth inhibition by broth-microdilution method; format: functional; how it was run: as §1
Staphylococcus aureus = assay: Antibacterial activity against methicillin-resistant Staphylococcus aureus ATCC 43300 assessed as diameter of inhibition zone by CLSI based disc-diffusion method; format: functional
How it was run: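 Disc-diffusion on standard strain subcultured twice on tryptic soy agar (24–48 h, 30 °C) after storage at −80 °C; inhibition zone diameter read; linezolid disc (0.03 mg) as reference.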

Bacillus subtilis = assay: Antibacterial activity against Bacillus subtilis ATCC 6633 assessed as diameter of inhibition zone by CLSI based disc-diffusion method; format: functional
How it was run: (§2)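 Strains were stored at −80 °C, then subcultured twice on tryptic soy agar for 24–48 h at 30 °C before the disc-diffusion test. The result was recorded as the inhibition-zone diameter.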

[5] = system: Staphylococcus epidermidis; assay: Antibacterial activity against Staphylococcus epidermidis ATCC 12228 assessed as diameter of inhibition zone by CLSI based disc-diffusion method; format: functional; how it was run: as §2
Enterococcus faecalis = assay: Antibacterial activity against Enterococcus faecalis ATCC 29212 assessed as diameter of inhibition zone by CLSI based disc-diffusion method; format: functional; how it was run: as §2
Enterococcus faecium = assay: Antibacterial activity against Enterococcus faecium ATCC 6057 assessed as diameter of inhibition zone by CLSI based disc-diffusion method; format: functional; how it was run: as §2
[6] = Selectivity ratio of IC50 for cytotoxicity against human MRC5 cells assessed as inhibition of cell growth to MIC for antibacterial activity against methicillin-resistant Staphylococcus aureus NMI 664 K assessed as inhibition of microbial growth by broth-microdilution method; format: toxicity, cell-based
[7] = Selectivity ratio of IC50 for cytotoxicity against human MRC5 cells assessed as inhibition of cell growth to MIC for antibacterial activity against methicillin-resistant Staphylococcus aureus NMI 1991 K assessed as inhibition of microbial growth by broth-microdilution method; format: toxicity, cell-based
[8] = Selectivity ratio of IC50 for cytotoxicity against human MRC5 cells assessed as inhibition of cell growth to MIC for antibacterial activity against methicillin-resistant Staphylococcus aureus NMI 1576 K assessed as inhibition of microbial growth by broth-microdilution method; format: toxicity, cell-based
[9] = Selectivity ratio of IC50 for cytotoxicity against human MRC5 cells assessed as inhibition of cell growth to MIC for antibacterial activity against methicillin-resistant Staphylococcus aureus NMI 1712 K assessed as inhibition of microbial growth by broth-microdilution method; format: toxicity, cell-based
[10] = Selectivity ratio of IC50 for cytotoxicity against human MRC5 cells assessed as inhibition of cell growth to MIC for antibacterial activity against methicillin-resistant Staphylococcus aureus NMI 2541 K assessed as inhibition of microbial growth by broth-microdilution method; format: toxicity, cell-based

| Structure (SMILES) | selectivity ratio [4] | diameter of the inhibition zone (DIZ) (Staphylococcus aureus) [mm] | diameter of the inhibition zone (DIZ) (Bacillus subtilis) [mm] | diameter of the inhibition zone (DIZ) [5] [mm] | diameter of the inhibition zone (DIZ) (Enterococcus faecalis) [mm] | diameter of the inhibition zone (DIZ) (Enterococcus faecium) [mm] | further results |
| --- | --- | --- | --- | --- | --- | --- | --- |
| C[Si]1(C)OB(O)c2cc(F)c(SC3CC(=O)N(c4ccc(F)cc4)C3=O)c(F)c21 (stereo not drawn) | 2.7 | 24 |  |  |  |  | MIC (Candida tropicalis [1]): > 12.5 µg/mL; MIC (Candida tropicalis [2]): > 12.5 µg/mL; MIC [3]: > 12.5 µg/mL; MIC (Candida albicans): > 12.5 µg/mL; MIC (Saccharomyces cerevisiae): 6.25 µg/mL (≈ 14.3 µM); MIC (Candida parapsilosis): > 12.5 µg/mL; MIC (Pichia kudriavzevii): > 12.5 µg/mL |
| C[Si]1(C)OB(O)c2cc(F)c(S(=O)(=O)N3CCOCC3)c(F)c21 |  |  | 12 |  |  |  |  |
| C[Si]1(C)OB(O)c2ccc(SCCS(=O)(=O)c3ccccc3)c(F)c21 |  |  | 21 | 22 | 15 |  |  |
| C[Si]1(C)OB(O)c2ccc(S)c(F)c21 |  |  | 23 |  |  | 18 |  |
| C[Si]1(C)OB(O)c2cc(F)c(S)c(F)c21 |  |  | 22 | 24 |  | 24 |  |
| C[Si]1(C)OB(O)c2cc(F)c(S(=O)(=O)Cl)c(F)c21 |  |  | 15 | 13 |  |  |  |
| C[Si]1(C)OB(O)c2cc(F)c(S(=O)(=O)Nc3ccc(F)cc3)c(F)c21 | 0.7 | 16 |  | 19 |  |  |  |
| CC(=O)CSc1ccc2c(c1F)[Si](C)(C)OB2O | > 32 |  | 24 | 23 | 16 |  | selectivity ratio [6]: > 32; selectivity ratio [7]: > 32; selectivity ratio [8]: > 32; selectivity ratio [9]: > 32; selectivity ratio [10]: > 32 |
| Cc1cc(NC(=O)CCSc2c(F)cc3c(c2F)[Si](C)(C)OB3O)no1 |  | 14 | 17 | 13 | 12 | 14 |  |
| CC(=O)NC[C@H]1CN(c2ccc(N3CCOCC3)c(F)c2)C(=O)O1 [LINEZOLID] |  |  | 30 | 26 | 15 | 14 |  |
| C[Si]1(C)OB(O)c2cc(F)c(SC3CC(=O)N(c4ccc(Br)c(C(F)(F)F)c4)C3=O)c(F)c21 (stereo not drawn) | 1.5 |  |  | 18 | 18 | 18 | MIC (Candida tropicalis [1]): > 12.5 µg/mL; MIC (Candida tropicalis [2]): > 12.5 µg/mL; MIC [3]: > 12.5 µg/mL; MIC (Candida albicans): > 12.5 µg/mL; MIC (Candida parapsilosis): > 12.5 µg/mL; MIC (Pichia kudriavzevii): > 12.5 µg/mL |
| C[Si]1(C)OB(O)c2ccc(SCCC(=O)OCCCCCC[n+]3ccccc3)c(F)c21.O=S(=O)([O-])C(F)(F)F |  | 18 | 19 | 21 | 12 | 12 |  |
| C[Si]1(C)OB(O)c2cc(F)c(SCCC(=O)Nc3cnccn3)c(F)c21 |  | 25 | 19 | 22 | 13 | 15 |  |
| C[Si]1(C)OB(O)c2cc(F)c(SCCC(=O)N3CCOCC3)c(F)c21 |  |  | 14 | 19 |  |  |  |
| C[Si]1(C)OB(O)c2ccc(SC3CC(=O)N(c4ccc(Br)c(C(F)(F)F)c4)C3=O)c(F)c21 (stereo not drawn) | 5.6 |  |  |  | 17 |  | MIC (Candida tropicalis [1]): > 12.5 µg/mL; MIC (Candida tropicalis [2]): > 12.5 µg/mL; MIC [3]: > 12.5 µg/mL; MIC (Candida albicans): > 12.5 µg/mL; MIC (Candida parapsilosis): > 12.5 µg/mL; MIC (Pichia kudriavzevii): > 12.5 µg/mL |
| C[Si]1(C)OB(O)c2ccc(SC(=O)c3ccc(C(F)(F)F)cc3)c(F)c21 | 8.9 |  | 15 | 16 |  | 12 | MIC (Candida tropicalis [1]): > 12.5 µg/mL; selectivity ratio [6]: 8.9; selectivity ratio [7]: 4.5; MIC (Candida tropicalis [2]): > 12.5 µg/mL; MIC [3]: > 12.5 µg/mL; selectivity ratio [8]: 4.5; MIC (Candida albicans): > 12.5 µg/mL; MIC (Saccharomyces cerevisiae): 6.25 µg/mL (≈ 15.6 µM); MIC (Candida parapsilosis): > 12.5 µg/mL; MIC (Pichia kudriavzevii): > 12.5 µg/mL; selectivity ratio [9]: 8.9; selectivity ratio [10]: 8.9 |
| C[Si]1(C)OB(O)c2ccc(SCC(=O)c3ccccc3)c(F)c21 | 40.4 |  |  |  | 17 | 17 | selectivity ratio [6]: 40.4; selectivity ratio [7]: 80.8; selectivity ratio [8]: 40.4; selectivity ratio [9]: 40.4; selectivity ratio [10]: 80.8 |
| C[Si]1(C)OB(O)c2cc(F)c(SCCS(=O)(=O)c3ccccc3)c(F)c21 | 19.5 | 28 |  |  | 14 | 15 | selectivity ratio [6]: 19.5; selectivity ratio [7]: 19.5; selectivity ratio [8]: 19.5; selectivity ratio [9]: 19.5; selectivity ratio [10]: 19.5 |
| C[Si]1(C)OB(O)c2cc(F)c(SCCC(=O)Nc3ncccn3)c(F)c21 |  | 12 | 15 | 11 | 13 |  |  |
| COC(=O)CCSc1ccc2c(c1F)[Si](C)(C)OB2O |  | 24 | 23 | 22 |  |  |  |
| C[Si]1(C)OB(O)c2ccc(SC3CC(=O)N(c4ccc(F)cc4)C3=O)c(F)c21 (stereo not drawn) | 5.8 | 21 |  | 21 | 20 | 22 | MIC (Candida tropicalis [1]): > 12.5 µg/mL; MIC (Candida tropicalis [2]): > 12.5 µg/mL; MIC [3]: > 12.5 µg/mL; MIC (Candida albicans): > 12.5 µg/mL; MIC (Saccharomyces cerevisiae): 6.25 µg/mL (≈ 14.9 µM); MIC (Candida parapsilosis): > 12.5 µg/mL; MIC (Pichia kudriavzevii): > 12.5 µg/mL |
| C[Si]1(C)OB(O)c2cc(F)c(SCCC(N)=O)c(F)c21 |  |  | 15 | 19 | 12 | 12 |  |
| C[Si]1(C)OB(O)c2cc(F)c(SCCC(=O)OCCCCCC[n+]3ccccc3)c(F)c21.O=S(=O)([O-])C(F)(F)F |  | 17 |  |  |  |  |  |
